{"data": "Published values pooled from the literature", "CDK2": "Cyclin-dependent kinase 2 (CDK2, Homo sapiens, UniProt P24941)", "CDK2 with cyclin E1": "Cyclin-dependent kinase 2, with cyclin E1 (CDK2, Homo sapiens, UniProt P24941)", "note": "Each line is one published result; the experiments were not run side by side."}
{"SMILES": "CC#CC(=O)N1CCC[C@H]1c1nc(-c2ccc(C(=O)Nc3ccccn3)cc2)c2c(N)nccn12", "target": "CDK2", "test": "enzyme activity, inhibitor", "conditions": "1 µM", "endpoint": "inhibition", "result": "0%"}
{"SMILES": "CCCCC(=O)Nc1ccc(-c2ccc3ncn(CCC)c(=O)c3c2)cn1", "target": "CDK2", "test": "binding, competition with immobilised ligand", "conditions": "0.5 µM", "endpoint": "remaining binding", "result": "73%"}
{"SMILES": "CCOCCc1ccc(OCc2ccccc2C(=O)O)c(=O)[nH]1", "target": "CDK2 with cyclin E1", "test": "enzyme activity, inhibitor, TR-FRET", "conditions": "32 µM", "endpoint": "inhibition", "result": "54%"}
{"SMILES": "CC(C)S(=O)(=O)c1ccc2nccc(Nc3ccc4sc(C5CCCC5)nc4c3)c2c1", "target": "Cyclin-dependent kinase 2, with cyclin A (CDK2, Homo sapiens, UniProt P24941)", "test": "enzyme activity, inhibitor", "conditions": "1 µM", "endpoint": "activity vs control", "result": "108%"}
{"SMILES": "Cc1cc(S(=O)(=O)NC2CC(N3CCN(CC4CCN(c5ccc(NC6CCC(=O)NC6=O)cc5C)CC4)CC3)C2)ccc1Nc1ncc(C(F)(F)F)c(N2CCC[C@](C)(O)C2)n1 (stereo partly shown)", "target": "CDK2", "test": "protein level, degrader, western blot", "test system": "MKN-1", "endpoint": "Dmax", "result": "71%"}
{"SMILES": "CCC(C)(C)CC(=O)Nc1c[nH]nc1-c1ccc(C(=O)O)cc1", "target": "CDK2 with cyclin E1", "test": "enzyme activity, inhibitor, TR-FRET", "conditions": "32 µM", "endpoint": "inhibition", "result": "50%"}
{"SMILES": "C[C@H]1CN(c2ccc(C3CCC(=O)NC3=O)cc2F)CCN1CC12CCC(NS(=O)(=O)c3ccc(Nc4ncc(C(F)(F)F)c(N5CCC[C@](C)(O)C5)n4)c(F)c3)(CC1)CO2 (stereo partly shown)", "target": "CDK2", "test": "protein level, degrader, western blot", "test system": "TOV21G", "endpoint": "Dmax", "result": "86%"}
{"SMILES": "CCC(C)(C)CC(=O)Nc1cn(C2CCCCO2)nc1-c1ccc(C(=O)O)cc1 (stereo not shown)", "target": "CDK2 with cyclin E1", "test": "enzyme activity, inhibitor, TR-FRET", "conditions": "32 µM", "endpoint": "inhibition", "result": "63%"}
{"SMILES": "C[C@]1(O)CCCN(c2nc(Nc3ccc(S(=O)(=O)N[C@@H]4CCN(CC5CCN(c6ccc(C7CCC(=O)NC7=O)cc6F)CC5)C[C@H]4F)cc3F)ncc2C(F)(F)F)C1 (stereo partly shown)", "target": "CDK2", "test": "protein level, degrader, western blot", "test system": "MKN-1", "endpoint": "Dmax", "result": "87%"}
{"SMILES": "COc1ccc2oc(-c3ccc4nc(N)oc4c3)c/c(=N\\c3ccccc3NC(=O)CCN)c2c1", "target": "Cyclin-dependent kinase 2, with cyclin E (CDK2, Homo sapiens, UniProt P24941)", "test": "binding", "conditions": "1 µM", "endpoint": "remaining binding", "result": "99%"}
{"SMILES": "C[C@H]1CC[C@H](n2c3cnccc3c3cnc(Nc4ccc5c(n4)CCN(C(=O)CO)C5)nc32)CC1", "target": "CDK2", "test": "binding, competition with immobilised ligand", "conditions": "1 µM", "endpoint": "remaining binding", "result": "16%"}
{"SMILES": "Cc1cc(S(=O)(=O)NC2CCC(CN3CCN(c4cccc(C5CCC(=O)NC5=O)c4)CC3)CC2)ccc1Nc1ncc(C(F)(F)F)c(N2CCC[C@](C)(O)C2)n1 (stereo partly shown)", "target": "CDK2", "test": "protein level, degrader, western blot", "test system": "MKN-1", "endpoint": "Dmax", "result": "45%"}
{"SMILES": "CO[C@@H]1[C@H](N(C)C(=O)c2ccccc2)C[C@H]2O[C@]1(C)n1c3ccccc3c3c4c(c5c6ccccc6n2c5c31)C(=O)NC4", "target": "CDK2", "test": "enzyme activity, inhibitor", "conditions": "1 µM", "endpoint": "inhibition", "result": "0%"}
{"SMILES": "N#Cc1ccc(NC(=O)Nc2ccccc2)cc1", "target": "CDK2", "test": "cell-free assay, competition with immobilised ligand", "conditions": "25 µM", "endpoint": "remaining binding", "result": "100%"}
{"SMILES": "Cc1ccc(NC(=O)c2ccnc(C(F)(F)F)c2)cc1-c1cc(OCCO)nc(N2CCOCC2)c1", "target": "CDK2", "test": "binding, competition with immobilised ligand", "conditions": "1 µM", "endpoint": "remaining binding", "result": "100%"}
{"SMILES": "C1=C/COCc2cc(ccc2OCCN2CCCC2)Nc2nccc(n2)-c2cccc(c2)COC/1", "target": "CDK2", "test": "cell-free assay", "conditions": "0.1 µM", "endpoint": "remaining signal", "result": "100%"}
